# Assay results as given in ChEMBL document CHEMBL2203173 (J Med Chem, 2012).
# Experiments:
# [1] = system: Mus musculus; test: Toxicity in BALB/c nu/nu mouse xenografted with human DMS53 cells assessed as change in brain histology at 8 mg/kg, iv administered for 5 days a week measured after 21 days by hematoxylin and eosin staining method; format: organism-based, DMS-53; set-up: dose 8 mg/kg, route intravenous; conditions: in vivo, 504 h
# In short: (§1)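 DMS-53 xenografts in nude mice; dosing started at 100 mm3 tumor volume. Agents given iv via tail vein, 5 days/week for 21 days, vehicle 30% propylene glycol/saline, vehicle-treated controls. Mice sacrificed day 21. Body and organ weights and hematological indices recorded. Spleen, kidney, liver, heart, lungs and brain were stained with H&E, Perls' and Gomori Trichrome and read by an independent veterinary pathologist.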
# [2] = system: Mus musculus; test: Toxicity in BALB/c nu/nu mouse xenografted with human DMS53 cells assessed as change in hematopoetic cells in splenic red pulp at 8 mg/kg, iv administered for 5 days a week measured after 21 days by hematoxylin and eosin staining method; format: organism-based, DMS-53; set-up: dose 8 mg/kg, route intravenous; conditions: in vivo, 504 h; in short: as §1
# [3] = system: Mus musculus; test: Toxicity in BALB/c nu/nu mouse xenografted with human DMS53 cells assessed as change in organ weight at 4 mg/kg, iv administered for 5 days a week measured after 21 days; format: organism-based, DMS-53; set-up: dose 4 mg/kg, route intravenous; conditions: in vivo, 504 h
# In short: (§2)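 DMS-53 xenograft-bearing nude mice, treatment started at 100 mm3 tumour volume: iv tail-vein dosing in 30% propylene glycol/saline, 5 days/week for 21 days. Organs were weighed at sacrifice and compared with vehicle-control mice.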
# [4] = system: Mus musculus; test: Toxicity in BALB/c nu/nu mouse xenografted with human DMS53 cells assessed as vacuolation at 8 mg/kg, iv administered for 5 days a week measured after 21 days by hematoxylin and eosin staining method; format: organism-based, DMS-53; set-up: dose 8 mg/kg, route intravenous; conditions: in vivo, 504 h
# In short: (§3)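 Nude mice with DMS-53 xenografts dosed by tail-vein iv injection in 30% propylene glycol/saline, starting at 100 mm3 tumour volume, 5 days/week for 21 days. Spleen, kidney, liver, heart, lungs and brain were stained with H&E, Perls' (Fe loading) and Gomori Trichrome (fibrosis) by standard methods, and an independent veterinary pathologist examined them.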
# [5] = system: Mus musculus; test: Toxicity in BALB/c nu/nu mouse xenografted with human DMS53 cells assessed as change in lungs histology at 4 mg/kg, iv administered for 5 days a week measured after 21 days by hematoxylin and eosin staining method; format: organism-based, DMS-53; set-up: dose 4 mg/kg, route intravenous; conditions: in vivo, 504 h; in short: as §1
# [6] = system: Mus musculus; test: Toxicity in BALB/c nu/nu mouse xenografted with human DMS53 cells assessed as change in reticulocyte count at 4 mg/kg, iv administered for 5 days a week measured after 21 days; format: organism-based, DMS-53; set-up: dose 4 mg/kg, route intravenous; conditions: in vivo, 504 h
# In short: (§4)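 Nude mice carrying DMS-53 xenografts (treatment from 100 mm3) received iv tail-vein doses in 30% propylene glycol/saline, 5 days/week for 21 days. Hematological indices (RBC, hemoglobin, hematocrit, reticulocytes, WBC, platelets) were then compared with vehicle controls.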
# [7] = system: Mus musculus; test: Toxicity in BALB/c nu/nu mouse xenografted with human DMS53 cells assessed as cardiac fibrosis at 8 mg/kg, iv administered for 5 days a week measured after 21 days by […]; format: organism-based, Heart, DMS-53; set-up: dose 8 mg/kg, route intravenous; conditions: in vivo, 504 h
# In short: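 DMS-53 xenograft nude mice given agents iv by tail vein 5 days/week in 30% propylene glycol/saline for 21 days. At sacrifice, heart sections were stained with Gomori Trichrome to detect fibrosis. Spleen, kidney, liver, heart, lungs and brain were also stained with H&E and Perls' and examined by an independent veterinary pathologist.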
# [8] = system: Mus musculus; test: Toxicity in BALB/c nu/nu mouse xenografted with human DMS53 cells assessed as change in organ weight at 8 mg/kg, iv administered for 5 days a week measured after 21 days; format: organism-based, DMS-53; set-up: dose 8 mg/kg, route intravenous; conditions: in vivo, 504 h; in short: as §2
# [9] = system: Mus musculus; test: Toxicity in BALB/c nu/nu mouse xenografted with human DMS53 cells assessed as change in hemoglobin level at 4 mg/kg, iv administered for 5 days a week measured after 21 days; format: organism-based, DMS-53; set-up: dose 4 mg/kg, route intravenous; conditions: in vivo, 504 h; in short: as §1
# [10] = system: Mus musculus; test: Toxicity in BALB/c nu/nu mouse xenografted with human DMS53 cells assessed as change in brain histology at 4 mg/kg, iv administered for 5 days a week measured after 21 days by hematoxylin and eosin staining method; format: organism-based, DMS-53; set-up: dose 4 mg/kg, route intravenous; conditions: in vivo, 504 h; in short: as §1
# [11] = system: Mus musculus; test: Toxicity in BALB/c nu/nu mouse xenografted with human DMS53 cells assessed as change in brain histology at 3 mg/kg, iv administered for 5 days a week measured after 21 days by hematoxylin and eosin staining method; format: organism-based, DMS-53; set-up: dose 3 mg/kg, route intravenous; conditions: in vivo, 504 h; in short: as §1
# [12] = system: Mus musculus; test: Toxicity in BALB/c nu/nu mouse xenografted with human DMS53 cells assessed as change in RBC count at 10 mg/kg, po administered for 3 times a week measured after 20 days; format: organism-based, DMS-53; set-up: dose 10 mg/kg, route oral; conditions: in vivo, 480 h
# [13] = system: Mus musculus; test: Toxicity in BALB/c nu/nu mouse xenografted with human DMS53 cells assessed as change in RBC count at 7.5 mg/kg, po administered for 3 times a week measured after 20 days; format: organism-based, DMS-53; set-up: dose 7.5 mg/kg, route oral; conditions: in vivo, 480 h
# [14] = system: Mus musculus; test: Toxicity in BALB/c nu/nu mouse xenografted with human DMS53 cells assessed as hepatocellular necrosis at 3 mg/kg, iv administered for 5 days a week measured after 21 days by hematoxylin and eosin staining method; format: organism-based, DMS-53; set-up: dose 3 mg/kg, route intravenous; conditions: in vivo, 504 h; in short: as §3
# [15] = system: Mus musculus; test: Toxicity in BALB/c nu/nu mouse xenografted with human DMS53 cells assessed as change in RBC count at 6 mg/kg, iv administered for 5 days a week measured after 21 days; format: organism-based, DMS-53; set-up: dose 6 mg/kg, route intravenous; conditions: in vivo, 504 h
# [16] = system: Mus musculus; test: Toxicity in BALB/c nu/nu mouse xenografted with human DMS53 cells assessed as change in RBC count at 3 mg/kg, iv administered for 5 days a week measured after 21 days; format: organism-based, DMS-53; set-up: dose 3 mg/kg, route intravenous; conditions: in vivo, 504 h
# [17] = system: Mus musculus; test: Toxicity in BALB/c nu/nu mouse xenografted with human DMS53 cells assessed as body weight change at 10 mg/kg, po administered for 3 times a week measured after 20 days; conditions: in vivo, 480 h
# [18] = system: Mus musculus; test: Toxicity in human DMS53 cells xenografted BALB/c nu/nu mouse assessed as change in organ weight at 6 mg/kg, iv administered for 5 days a week measured after 21 days; format: organism-based, DMS-53; set-up: dose 6 mg/kg, route intravenous; conditions: in vivo, 504 h; in short: as §2
# [19] = system: Mus musculus; test: Toxicity in BALB/c nu/nu mouse xenografted with human DMS53 cells assessed as change in platelet count at 6 mg/kg, iv administered for 5 days a week measured after 21 days; format: organism-based, DMS-53; set-up: dose 6 mg/kg, route intravenous; conditions: in vivo, 504 h; in short: as §4
# [20] = system: Mus musculus; test: Toxicity in BALB/c nu/nu mouse xenografted with human DMS53 cells assessed as body weight change at 7.5 mg/kg, po administered for 3 times a week measured after 20 days; conditions: in vivo, 480 h
# [21] = system: Mus musculus; test: Toxicity in BALB/c nu/nu mouse xenografted with human DMS53 cells assessed as change in platelet count at 3 mg/kg, iv administered for 5 days a week measured after 21 days; format: organism-based, DMS-53; set-up: dose 3 mg/kg, route intravenous; conditions: in vivo, 504 h; in short: as §4
# [22] = system: Mus musculus; test: Toxicity in BALB/c nu/nu mouse xenografted with human DMS53 cells assessed as body weight change at 20 mg/kg, po administered for 3 times a week measured after 20 days; format: organism-based, DMS-53; set-up: dose 20 mg/kg, route oral; conditions: in vivo, 480 h
# In short: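 DMS-53 xenograft nude mice dosed by oral gavage 3 times/week in 30% propylene glycol/saline, with vehicle controls. Average body weight recorded during 20 days of treatment. n = 6–11 mice/condition, mean ± SD.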
# [23] = system: Mus musculus; test: Toxicity in BALB/c nu/nu mouse xenografted with human DMS53 cells assessed as change in hematopoetic cells in splenic red pulp at 3 mg/kg, iv administered for 5 days a week measured after 21 days by hematoxylin and eosin staining method; format: organism-based, DMS-53; set-up: dose 3 mg/kg, route intravenous; conditions: in vivo, 504 h; in short: as §1
smiles,measurement,setting,value
CN(C(=S)NN=C(c1ccccn1)c1ccccn1)C1CCCCC1.Cl,Activity,[1],Non-toxic
same,Activity,[2],Non-toxic
same,Activity,[3],Non-toxic
same,Activity,[4],Toxic
same,Activity,[5],Non-toxic
same,Activity,[6],Non-toxic
same,Activity,[7],Non-toxic
same,Activity,[8],Toxic
same,Activity,[9],Non-toxic
same,Activity,[10],Non-toxic
CCN(C)C(=S)NN=C(c1ccccn1)c1ccccn1.Cl,Activity,[11],Non-toxic
same,Activity,[12],Toxic
same,Activity,[13],Non-toxic
same,Activity,[14],Non-toxic
same,Activity,[15],Non-toxic
same,Activity,[16],Non-toxic
same,Activity,[17],Non-toxic
same,Activity,[18],Toxic
same,Activity,[19],Non-toxic
same,Activity,[20],Non-toxic
same,Activity,[21],Toxic
same,Activity,[22],Non-toxic
same,Activity,[23],Non-toxic
